From ChEMBL document CHEMBL1143573, “Synthesis and structure-activity relationships of a new model of arylpiperazines. 8. Computational simulation of ligand-receptor interaction of 5-HT(1A)R agonists with selectivity over alpha1-adrenoceptors” (J Med Chem, 2005)

Key:
[1] = biological target: T1, Adrenergic receptor alpha-1 (Rattus norvegicus, UniProt P15823+P23944+P43140); experiment: In vitro inhibition of [3H]prazosin binding to Alpha-1 adrenergic receptor in rat cerebral cortex membranes; type: cell membranes, Membrane
T1 sequence (P15823 whole entry): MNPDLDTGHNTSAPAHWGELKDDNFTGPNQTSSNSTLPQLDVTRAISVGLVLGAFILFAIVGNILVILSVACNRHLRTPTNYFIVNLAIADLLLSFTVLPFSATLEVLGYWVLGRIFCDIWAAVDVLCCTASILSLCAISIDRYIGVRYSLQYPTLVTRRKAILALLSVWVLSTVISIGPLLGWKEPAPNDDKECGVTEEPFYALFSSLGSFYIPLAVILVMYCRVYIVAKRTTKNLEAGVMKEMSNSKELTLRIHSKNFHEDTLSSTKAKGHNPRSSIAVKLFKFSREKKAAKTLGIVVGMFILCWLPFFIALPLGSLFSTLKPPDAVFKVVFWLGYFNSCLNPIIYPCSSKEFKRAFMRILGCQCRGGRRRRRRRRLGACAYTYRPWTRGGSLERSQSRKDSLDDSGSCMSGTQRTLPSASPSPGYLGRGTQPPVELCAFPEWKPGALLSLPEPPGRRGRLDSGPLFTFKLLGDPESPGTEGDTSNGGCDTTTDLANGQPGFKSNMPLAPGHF
T1 sequence (P23944 whole entry): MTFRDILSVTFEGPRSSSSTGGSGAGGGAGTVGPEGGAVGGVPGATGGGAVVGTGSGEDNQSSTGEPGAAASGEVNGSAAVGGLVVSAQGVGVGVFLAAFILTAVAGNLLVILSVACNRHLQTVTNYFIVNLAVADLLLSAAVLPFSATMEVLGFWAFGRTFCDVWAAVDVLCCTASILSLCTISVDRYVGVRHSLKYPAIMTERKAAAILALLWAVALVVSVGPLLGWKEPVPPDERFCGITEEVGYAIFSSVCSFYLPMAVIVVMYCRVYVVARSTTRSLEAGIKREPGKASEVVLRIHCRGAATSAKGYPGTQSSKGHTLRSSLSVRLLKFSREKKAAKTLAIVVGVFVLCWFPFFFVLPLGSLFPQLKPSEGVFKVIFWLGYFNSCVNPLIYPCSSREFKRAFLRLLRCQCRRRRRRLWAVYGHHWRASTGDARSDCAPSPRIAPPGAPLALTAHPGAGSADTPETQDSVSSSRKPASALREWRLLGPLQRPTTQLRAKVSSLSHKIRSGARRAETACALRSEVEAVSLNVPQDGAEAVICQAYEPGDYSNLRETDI
T1 sequence (P43140 whole entry): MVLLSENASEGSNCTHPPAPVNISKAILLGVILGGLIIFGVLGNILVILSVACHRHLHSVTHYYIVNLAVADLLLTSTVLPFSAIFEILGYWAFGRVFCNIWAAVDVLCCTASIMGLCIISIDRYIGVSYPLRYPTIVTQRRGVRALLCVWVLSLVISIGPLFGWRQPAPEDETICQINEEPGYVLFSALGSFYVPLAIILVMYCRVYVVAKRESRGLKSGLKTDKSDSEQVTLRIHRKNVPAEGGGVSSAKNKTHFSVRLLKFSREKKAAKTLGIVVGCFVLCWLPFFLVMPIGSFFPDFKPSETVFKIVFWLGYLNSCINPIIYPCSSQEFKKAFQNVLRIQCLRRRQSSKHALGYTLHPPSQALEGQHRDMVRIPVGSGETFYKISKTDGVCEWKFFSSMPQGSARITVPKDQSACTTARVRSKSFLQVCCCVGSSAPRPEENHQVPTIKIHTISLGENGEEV
Method in brief: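 Rat cerebral cortex membranes (about 250 µg protein) in 50 mM Tris-HCl with 10 mM MgCl2, pH 7.4. Incubated 30 min at 25 °C with 0.2 nM [3H]prazosin and six competitor concentrations. Nonspecific binding with 10 µM phentolamine. Compounds screened at 10^-6 M, curves run if displacement exceeded 55%. Triplicates, 2-4 experiments; Ki by Cheng-Prusoff.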

[2] = biological target: 5-hydroxytryptamine receptor 7 (Rattus norvegicus, UniProt P32305); experiment: In vitro inhibition of [3H]5-CT binding to 5-hydroxytryptamine 7 receptor in rat hypothalamus membranes; type: cell membranes, Membrane
Method in brief: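 Rat hypothalamus membranes were incubated 120 min at 23 °C with 0.5 nM [3H]-5-CT. Nonspecific binding with 10 µM 5-HT. Filtration and scintillation counting, triplicates, 2-4 experiments. Ki from curve fit by Cheng-Prusoff.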

[3] = biological target: T2, 5-hydroxytryptamine receptor 1A (Homo sapiens) (UniProt P08908); experiment: (§1) Inhibition of forskolin-induced increase in cAMP in human 5-hydroxytryptamine 1A receptor expressed HeLa cells; type: functional, cell-based
T2 sequence (whole entry): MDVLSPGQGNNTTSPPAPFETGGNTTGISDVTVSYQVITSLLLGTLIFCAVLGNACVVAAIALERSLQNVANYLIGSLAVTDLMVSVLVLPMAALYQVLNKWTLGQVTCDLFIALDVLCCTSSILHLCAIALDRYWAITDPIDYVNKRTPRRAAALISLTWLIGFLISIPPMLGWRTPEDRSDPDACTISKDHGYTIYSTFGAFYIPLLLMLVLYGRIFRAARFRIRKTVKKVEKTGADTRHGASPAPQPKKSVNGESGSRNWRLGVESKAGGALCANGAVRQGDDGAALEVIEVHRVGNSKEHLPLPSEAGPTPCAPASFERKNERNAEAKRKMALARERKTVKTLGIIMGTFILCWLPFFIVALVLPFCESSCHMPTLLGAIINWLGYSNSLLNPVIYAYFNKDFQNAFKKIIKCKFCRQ
Method in brief: (§2)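 HeLa cells stably expressing human 5-HT1A (HA 6) were plated 48 h ahead. Cells treated 10 min at 37 °C, 5% CO2, with 0.5 mM IBMX, 10 µM forskolin and compound (10-9-10-5 M), then lysed in 65% ethanol. cAMP measured by [3H] radioimmunoassay, expressed as % of forskolin-stimulated adenylate cyclase activity. Duplicate experiments, four wells per concentration; EC50 by curve fit.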

[4] = biological target: Sodium-dependent serotonin transporter (Rattus norvegicus, UniProt P31652); experiment: In vitro inhibition of [3H]paroxetine binding to 5-hydroxytryptamine transporter in rat cerebral cortex membranes; type: cell membranes, Membrane
Method in brief: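 Rat cortical membranes (about 120 µg protein) incubated 60 min at 25 °C with 0.2 nM [3H]paroxetine. Buffer is Tris-HCl with 20 mM NaCl and 5 mM KCl, pH 7.4. Nonspecific binding with 10 µM fluoxetine. Filtration, scintillation counting, triplicates; Ki by Cheng-Prusoff.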

[5] = biological target: 5-hydroxytryptamine receptor 4 (Rattus norvegicus, UniProt Q62758); experiment: In vitro inhibition of [3H]GR-113808 binding to 5-hydroxytryptamine 4 receptor of rat striatum membranes; type: cell membranes, Membrane
Method in brief: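 Membranes from rat striatum were incubated 30 min at 37 °C with 0.1 nM [3H]GR113808 in 50 mM HEPES, pH 7.4. Nonspecific binding with 30 µM 5-HT. Bound radioactivity counted after GF/B filtration, triplicates. Ki from iterative curve fit via Cheng-Prusoff.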

[6] = biological target: T3, 5-hydroxytryptamine receptor 1A (Rattus norvegicus, UniProt P19327); experiment: In vitro inhibition of [3H]8-OH-DPAT binding to 5-hydroxytryptamine 1A receptor in rat cerebral cortex membranes; type: cell membranes, Membrane
T3 sequence (P19327 whole entry): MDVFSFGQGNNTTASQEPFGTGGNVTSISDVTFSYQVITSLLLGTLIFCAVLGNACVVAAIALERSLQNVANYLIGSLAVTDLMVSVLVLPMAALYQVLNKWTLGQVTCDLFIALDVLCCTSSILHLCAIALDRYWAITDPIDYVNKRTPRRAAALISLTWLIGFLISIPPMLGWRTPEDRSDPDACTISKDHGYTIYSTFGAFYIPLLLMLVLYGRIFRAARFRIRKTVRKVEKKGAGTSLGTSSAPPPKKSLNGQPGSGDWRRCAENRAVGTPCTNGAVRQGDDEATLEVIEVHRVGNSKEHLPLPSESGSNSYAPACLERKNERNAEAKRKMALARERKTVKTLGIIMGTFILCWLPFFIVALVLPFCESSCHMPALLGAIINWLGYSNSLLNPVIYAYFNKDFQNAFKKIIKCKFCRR
Method in brief: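 Rat cerebral cortex membranes (about 1 mg protein) incubated 15 min at 37 °C with 0.6 nM [3H]-8-OH-DPAT in 50 mM Tris-HCl, pH 7.4, containing 10 nM clonidine and 30 nM prazosin. Nonspecific binding with 10 µM 5-HT. Compounds screened at 10^-6 M; curves run if displacement exceeded 55%. Filtration, scintillation counting, triplicates, 2-4 experiments; Ki by Cheng-Prusoff.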

[7] = biological target: T4, 5-hydroxytryptamine receptor 3A (Rattus norvegicus, UniProt P35563); experiment: In vitro inhibition of [3H]LY-278584 binding to 5-hydroxytryptamine 3 receptor in rat cerebral cortex membranes; type: cell membranes, Membrane
T4 sequence (P35563 whole entry): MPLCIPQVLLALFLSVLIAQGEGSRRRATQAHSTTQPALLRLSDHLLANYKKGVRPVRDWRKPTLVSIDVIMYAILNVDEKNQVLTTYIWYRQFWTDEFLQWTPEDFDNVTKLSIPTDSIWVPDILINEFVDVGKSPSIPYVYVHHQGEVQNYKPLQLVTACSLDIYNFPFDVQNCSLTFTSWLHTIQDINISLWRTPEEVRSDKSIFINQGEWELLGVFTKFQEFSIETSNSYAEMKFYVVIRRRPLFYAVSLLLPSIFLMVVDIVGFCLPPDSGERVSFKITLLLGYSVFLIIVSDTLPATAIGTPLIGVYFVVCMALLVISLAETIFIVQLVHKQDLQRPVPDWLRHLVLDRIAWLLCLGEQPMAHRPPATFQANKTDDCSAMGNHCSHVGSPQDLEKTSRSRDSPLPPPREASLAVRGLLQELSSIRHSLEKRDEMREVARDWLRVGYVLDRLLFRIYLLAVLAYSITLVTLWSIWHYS
Method in brief: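 Sucrose-prepared rat cerebral cortex membranes were incubated 30 min at 25 °C with 0.7 nM [3H]LY278584. Nonspecific binding with 10 µM 5-HT. Filtration and scintillation counting, triplicates; Ki by Cheng-Prusoff.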

[8] = biological target: D(2) dopamine receptor (Rattus norvegicus, UniProt P61169); experiment: In vitro inhibition of [3H]-raclopride binding to Dopamine receptor D2 in rat striatum membranes; type: cell membranes, Membrane
Method in brief: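 Male Sprague-Dawley rat striatum membranes (125-150 µg protein) incubated 60 min at 25 °C with 0.8 nM [3H]raclopride and six competitor concentrations. Nonspecific binding with 1 µM (+)-butaclamol. GF/B filtration, scintillation counting, triplicates. Ki by Cheng-Prusoff.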

[9] = biological target: GABA-A receptor; anion channel; experiment: In vitro inhibition of [3H]flunitrazepam binding to Benzodiazepine receptor of rat cerebral cortex membranes; type: cell membranes, Membrane
Method in brief: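 Rat brain membranes (about 100 µg protein) in 25 mM potassium phosphate, pH 7.4, incubated 90 min at 0-4 °C with 0.25 nM [3H]flunitrazepam. Nonspecific binding with 2 µM diazepam. Filtration, scintillation counting, triplicates; Ki by Cheng-Prusoff.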

[10] = biological target: 5-hydroxytryptamine receptor 2A (Rattus norvegicus, UniProt P14842); experiment: In vitro inhibition of [3H]ketanserin binding to 5-hydroxytryptamine 2A receptor in rat cerebral frontal cortex membranes; type: cell membranes, Membrane
Method in brief: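 Rat frontal cortex membranes were incubated 15 min at 37 °C with 0.4 nM [3H]ketanserin. Nonspecific binding with 1 µM cinanserin. Filtration, scintillation counting, triplicates; Ki by Cheng-Prusoff.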

[11] = biological target: T5, 5-hydroxytryptamine receptor 1A (Homo sapiens, UniProt P08908); experiment: as §1; type: functional, cell-based; method in brief: as §2
T5 sequence (P08908 whole entry): T2 sequence (whole entry)

Sequence of 5-hydroxytryptamine receptor 2A (P14842 whole entry): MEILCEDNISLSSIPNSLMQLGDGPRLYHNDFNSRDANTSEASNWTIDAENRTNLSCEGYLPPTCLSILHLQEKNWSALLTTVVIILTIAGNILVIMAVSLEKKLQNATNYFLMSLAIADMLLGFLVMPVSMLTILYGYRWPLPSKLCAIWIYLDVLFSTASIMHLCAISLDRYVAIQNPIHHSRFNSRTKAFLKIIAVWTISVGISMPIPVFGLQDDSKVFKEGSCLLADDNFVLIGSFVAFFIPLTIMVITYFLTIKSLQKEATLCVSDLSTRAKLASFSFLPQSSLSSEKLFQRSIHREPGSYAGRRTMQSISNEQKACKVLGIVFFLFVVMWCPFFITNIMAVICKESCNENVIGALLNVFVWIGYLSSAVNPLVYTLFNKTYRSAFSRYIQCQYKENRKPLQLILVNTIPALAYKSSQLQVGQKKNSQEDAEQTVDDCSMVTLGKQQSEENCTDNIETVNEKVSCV
Sequence of Sodium-dependent serotonin transporter (P31652 whole entry): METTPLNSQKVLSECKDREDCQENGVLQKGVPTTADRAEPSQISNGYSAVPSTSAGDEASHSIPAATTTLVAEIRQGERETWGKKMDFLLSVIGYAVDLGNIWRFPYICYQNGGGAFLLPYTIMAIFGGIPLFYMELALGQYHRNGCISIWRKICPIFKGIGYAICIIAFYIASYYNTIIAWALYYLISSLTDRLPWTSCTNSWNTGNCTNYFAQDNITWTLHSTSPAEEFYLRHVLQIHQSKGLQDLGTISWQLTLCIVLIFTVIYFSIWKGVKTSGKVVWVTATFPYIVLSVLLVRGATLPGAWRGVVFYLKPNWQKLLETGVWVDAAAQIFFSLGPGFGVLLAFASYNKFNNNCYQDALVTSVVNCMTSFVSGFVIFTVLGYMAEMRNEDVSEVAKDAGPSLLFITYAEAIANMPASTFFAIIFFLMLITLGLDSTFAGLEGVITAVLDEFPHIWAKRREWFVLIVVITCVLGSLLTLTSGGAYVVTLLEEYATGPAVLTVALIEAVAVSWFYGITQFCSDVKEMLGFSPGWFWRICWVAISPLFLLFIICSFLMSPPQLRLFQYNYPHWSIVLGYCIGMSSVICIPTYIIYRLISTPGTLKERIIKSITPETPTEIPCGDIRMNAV
Sequence of D(2) dopamine receptor (P61169 whole entry): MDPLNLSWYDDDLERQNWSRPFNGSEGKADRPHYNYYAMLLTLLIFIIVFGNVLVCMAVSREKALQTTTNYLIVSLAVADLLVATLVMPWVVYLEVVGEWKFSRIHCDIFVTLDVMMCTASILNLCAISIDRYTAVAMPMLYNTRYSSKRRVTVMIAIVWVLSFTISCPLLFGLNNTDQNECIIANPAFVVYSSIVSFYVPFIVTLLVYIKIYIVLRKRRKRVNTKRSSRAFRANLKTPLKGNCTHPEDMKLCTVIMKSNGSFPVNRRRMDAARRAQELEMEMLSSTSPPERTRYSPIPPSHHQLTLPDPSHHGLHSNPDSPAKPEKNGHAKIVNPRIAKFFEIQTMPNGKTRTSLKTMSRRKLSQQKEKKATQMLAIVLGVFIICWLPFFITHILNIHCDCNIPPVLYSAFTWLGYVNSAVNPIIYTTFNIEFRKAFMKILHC
Sequence of 5-hydroxytryptamine receptor 7 (P32305 whole entry): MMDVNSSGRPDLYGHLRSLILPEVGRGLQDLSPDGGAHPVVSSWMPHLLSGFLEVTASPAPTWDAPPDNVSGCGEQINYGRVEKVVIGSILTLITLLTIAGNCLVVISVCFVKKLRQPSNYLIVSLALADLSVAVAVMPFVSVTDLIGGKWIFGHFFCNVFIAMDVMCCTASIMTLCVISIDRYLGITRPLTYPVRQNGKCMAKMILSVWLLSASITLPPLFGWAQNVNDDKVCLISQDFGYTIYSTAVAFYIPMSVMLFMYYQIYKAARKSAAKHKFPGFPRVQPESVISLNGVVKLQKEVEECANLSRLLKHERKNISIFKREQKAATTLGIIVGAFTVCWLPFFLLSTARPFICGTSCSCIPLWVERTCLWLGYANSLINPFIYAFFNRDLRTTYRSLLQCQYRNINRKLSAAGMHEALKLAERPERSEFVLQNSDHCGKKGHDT
Sequence of 5-hydroxytryptamine receptor 4 (Q62758 whole entry): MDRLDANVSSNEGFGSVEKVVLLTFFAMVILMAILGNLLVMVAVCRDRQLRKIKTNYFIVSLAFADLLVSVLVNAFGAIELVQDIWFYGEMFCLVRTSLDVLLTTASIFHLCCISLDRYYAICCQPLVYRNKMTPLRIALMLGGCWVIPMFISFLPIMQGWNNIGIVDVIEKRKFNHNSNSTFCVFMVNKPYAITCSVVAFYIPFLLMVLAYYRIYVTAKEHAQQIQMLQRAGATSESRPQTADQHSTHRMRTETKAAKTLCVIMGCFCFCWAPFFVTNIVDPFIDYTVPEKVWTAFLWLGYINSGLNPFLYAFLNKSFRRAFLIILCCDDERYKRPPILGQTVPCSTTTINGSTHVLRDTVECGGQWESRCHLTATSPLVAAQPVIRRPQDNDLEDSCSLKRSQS

Compound	Ki [1]	further results
C[C@H]1CN(c2cccc3ccccc23)CCN1CN1CC(=O)N2CCC[C@H]2C1=O	> 1 µM	–
O=C1[C@@H]2CCCN2C(=O)CN1CN1CCN(c2cccc3c2CC=COO3)CC1	> 1 µM	Ki [6]: 0.0123 µM
CCS(=O)(=O)Nc1cccc(N2CCN(CCCCN3C(=O)C4CCCN4C3=O)CC2)c1 (configuration not stated)	> 1 µM	–
O=C1C2CCCN2C(=O)N1CCCCN1CCN(c2cccc3[nH]cnc23)CC1 (configuration not stated)	0.0194 µM	–
O=C1C2CCCN2C(=O)CN1CN1CCN(c2cccc3c2CC=COO3)CC1 (configuration not stated)	> 1 µM	Ki [6]: 0.0116 µM
O=C1C2CCCCN2C(=O)N1CN1CCN(c2cccc3c2OCCO3)CC1 (configuration not stated)	> 1 µM	–
O=C1[C@H]2CCCN2C(=O)CN1CN1CCN(c2cccc3ccccc23)CC1	> 1 µM	Ki [6]: 0.0046 µM
O=C1C2CCCN2C(=O)N1CN1CCN(c2cccc3ccccc23)CC1 (configuration not stated)	> 1 µM	–

Now from value to compound, other results behind:

Ki [1]	Compound	further results
0.0201 µM	C[C@@H]1CN(c2cccc3ccccc23)CCN1CCCCN1CC(=O)N2CCC[C@@H]2C1=O	–
> 1 µM	O=C1[C@@H]2CCCN2C(=O)CN1CN1CCN(c2cccc3ccccc23)CC1	Ki [2]: 0.101 µM; Maximal effect [3]: 90.3%; Ki [4]: 0.976 µM; Ki [5]: > 10 µM; Ki [6]: 0.0041 µM; Ki [7]: 0.0089 µM; Ki [8]: 0.192 µM; Ki [9]: > 10 µM; Ki [10]: 0.0135 µM; EC50 [11]: 0.15 µM
> 10 µM	O=C1C2CCCN2C(=O)N1CN1CCN(c2cccc3[nH]cnc23)CC1 (configuration not stated)	–
> 1 µM	C[C@@H]1CN(c2cccc3ccccc23)CCN1CN1CC(=O)N2CCC[C@@H]2C1=O	–
> 1 µM	O=C1C2CCCN2C(=O)CN1CN1CCN(c2cccc3ccccc23)CC1 (configuration not stated)	Ki [6]: 0.0067 µM
> 1 µM	O=C1C2CCCCN2C(=O)N1CN1CCN(c2cccc3ccccc23)CC1 (configuration not stated)	–
> 1 µM	C[C@@H]1CN(c2cccc3ccccc23)CCN1CN1CC(=O)N2CCC[C@H]2C1=O	–
0.0344 µM	C[C@H]1CN(c2cccc3ccccc23)CCN1CCCCN1CC(=O)N2CCC[C@H]2C1=O	–
0.008 µM	O=C1C2CCCN2C(=O)CN1CCCCN1CCN(c2cccc3ccccc23)CC1 (configuration not stated)	–
> 1 µM	C[C@H]1CN(c2cccc3ccccc23)CCN1CN1CC(=O)N2CCC[C@@H]2C1=O	–
